{"source": "ChEMBL document CHEMBL1144865", "about": "“N-aminoimidazole derivatives inhibiting retroviral replication via a yet unidentified mode of action” (J Med Chem, 2003)", "data": [{"test_system": "C3H/3T3", "assay": "Tested for minimum inhibitory concentration against MSV-Induced transformation of C3H/3T3 embryo murine fibroblast in vitro", "format": "functional", "details": "Mus musculus", "procedure,_shortened": "(§1)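 C3H/3T3 cells seeded at 20 000 cells/mL and incubated 24 h, then infected with 80 focus-forming units of MSV for 120 min. Medium was then replaced with fresh medium containing test compound. Transformation was scored microscopically after 6 days.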", "units": {"MIC": "µM"}, "values": [{"smiles": "Cc1cccc(NN2C(S)=NC(C)C2c2ccccc2)c1", "note": "(stereo not drawn)", "MIC": "> 67.7"}, {"smiles": "Cc1nc(S)n(Nc2cccc(Cl)c2)c1-c1ccccc1", "MIC": "> 63.3"}, {"smiles": "Cc1nc(S)n(Nc2cccc(Cl)c2)c1-c1cccc(Cl)c1", "MIC": "> 11.4"}, {"smiles": "Cc1ccc(NN2C(S)=NC(C)C2c2ccccc2)cc1C", "note": "(stereo not drawn)", "MIC": "> 64.6"}, {"smiles": "CCC1N=C(S)N(Nc2cccc(Cl)c2)C1c1ccccc1", "note": "(stereo not drawn)", "MIC": "> 12.1"}]}, {"test_system": "MT4", "assay": "(§2) Concentration that reduced the MT-4 cell viability by 50%.", "format": "functional, Homo sapiens", "details": "Homo sapiens, MT4", "procedure,_shortened": "(§3)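 Mock-infected MT-4 cells, run in parallel with the antiviral assay, were exposed to compound. Viability on day 5 was read by MTT colorimetry. The value is the concentration lowering viability by 50%. Averages ± SD from at least two independent experiments.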", "units": {"CC50": "µM"}, "values": [{"smiles": "Cc1cccc(NN2C(S)=NC(C)C2c2ccccc2)c1", "note": "(stereo not drawn)", "CC50": 88.2}, {"smiles": "Cc1nc(S)n(Nc2cccc(Cl)c2)c1-c1ccccc1", "CC50": 66.7}, {"smiles": "Cc1nc(S)n(Nc2cccc(Cl)c2)c1-c1cccc(Cl)c1", "CC50": 30.9}, {"smiles": "Cc1ccc(NN2C(S)=NC(C)C2c2ccccc2)cc1C", "note": "(stereo not drawn)", "CC50": 55.6}, {"smiles": "CCC1N=C(S)N(Nc2cccc(Cl)c2)C1c1ccccc1", "note": "(stereo not drawn)", "CC50": 39}]}, {"test_system": "Human immunodeficiency virus 1", "assay": "Concentration required to inhibit the viral (HIV-1 IIIB strain) cytopathic effect by 50% in MT-4 cells.", "format": "functional, organism-based", "details": "Human immunodeficiency virus 1, MT4", "procedure,_shortened": "(§4)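 Virus-infected MT-4 cells cultured with serial compound dilutions; viability measured 5 days after infection by MTT tetrazolium colorimetric read-out. The value is the concentration protecting 50% of cells from viral cytopathic effect. Averages ± SD from at least two independent experiments. HIV-2 and SIV stocks came from infected MT-4 culture supernatants.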", "units": {"IC50": "µM"}, "values": [{"smiles": "Cc1cccc(NN2C(S)=NC(C)C2c2ccccc2)c1", "note": "(stereo not drawn)", "IC50": 1.56}, {"smiles": "Cc1nc(S)n(Nc2cccc(Cl)c2)c1-c1ccccc1", "IC50": 6.39}, {"smiles": "Cc1nc(S)n(Nc2cccc(Cl)c2)c1-c1cccc(Cl)c1", "IC50": 5}, {"smiles": "Cc1ccc(NN2C(S)=NC(C)C2c2ccccc2)cc1C", "note": "(stereo not drawn)", "IC50": 9.3}, {"smiles": "CCC1N=C(S)N(Nc2cccc(Cl)c2)C1c1ccccc1", "note": "(stereo not drawn)", "IC50": 9.06}, {"smiles": "CC(=O)c1ccc(C)cc1NC(C(N)=O)c1c(Cl)cccc1Cl", "note": "(stereo not drawn) [LOVIRIDE]", "IC50": 0.014}]}, {"test_system": "Human immunodeficiency virus 1", "assay": "Concentration required to inhibit the viral (HIV-1 NL4.3 strain) cytopathic effect by 50% in MT-4 cells.", "format": "functional, organism-based", "details": "Human immunodeficiency virus 1, MT4", "procedure,_shortened": "as §4", "units": {"IC50": "µM"}, "values": [{"smiles": "Cc1cccc(NN2C(S)=NC(C)C2c2ccccc2)c1", "note": "(stereo not drawn)", "IC50": 2.17}, {"smiles": "Cc1nc(S)n(Nc2cccc(Cl)c2)c1-c1ccccc1", "IC50": 8.99}, {"smiles": "Cc1nc(S)n(Nc2cccc(Cl)c2)c1-c1cccc(Cl)c1", "IC50": 2.48}, {"smiles": "Cc1ccc(NN2C(S)=NC(C)C2c2ccccc2)cc1C", "note": "(stereo not drawn)", "IC50": 3.54}, {"smiles": "CCC1N=C(S)N(Nc2cccc(Cl)c2)C1c1ccccc1", "note": "(stereo not drawn)", "IC50": "> 39"}, {"smiles": "CC(=O)c1ccc(C)cc1NC(C(N)=O)c1c(Cl)cccc1Cl", "note": "(stereo not drawn) [LOVIRIDE]", "IC50": 0.006}]}, {"test_system": "Human immunodeficiency virus 1", "assay": "Concentration required to inhibit the viral (HIV-1 NNRTI resistant strain) cytopathic effect by 50% in MT-4 cells.", "format": "functional, organism-based", "details": "Human immunodeficiency virus 1, MT4", "procedure,_shortened": "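MT-4 cells infected with HIV-1(III_B)-derived strain S0561945 (K103N + Y181C RT mutations, NNRTI-resistant). Cultured with varying compound concentrations; viability read on day 5 post-infection by MTT tetrazolium colorimetry. Value is the concentration giving 50% protection against virus-induced cytopathic effect. Cytotoxicity measured in parallel on mock-infected cells at day 5. Averages ± SD from at least two independent experiments.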", "units": {"IC50": "µM"}, "values": [{"smiles": "Cc1cccc(NN2C(S)=NC(C)C2c2ccccc2)c1", "note": "(stereo not drawn)", "IC50": 26.1}, {"smiles": "Cc1nc(S)n(Nc2cccc(Cl)c2)c1-c1ccccc1", "IC50": 9.72}, {"smiles": "Cc1nc(S)n(Nc2cccc(Cl)c2)c1-c1cccc(Cl)c1", "IC50": 1.86}, {"smiles": "Cc1ccc(NN2C(S)=NC(C)C2c2ccccc2)cc1C", "note": "(stereo not drawn)", "IC50": "> 55.6"}, {"smiles": "CCC1N=C(S)N(Nc2cccc(Cl)c2)C1c1ccccc1", "note": "(stereo not drawn)", "IC50": "> 39"}, {"smiles": "CC(=O)c1ccc(C)cc1NC(C(N)=O)c1c(Cl)cccc1Cl", "note": "(stereo not drawn) [LOVIRIDE]", "IC50": "> 10"}]}, {"test_system": "Human immunodeficiency virus 2", "assay": "Concentration required to inhibit the viral (HIV-2 ROD) cytopathic effect by 50% in MT-4 cells.", "format": "functional, organism-based, MT4", "details": "Human immunodeficiency virus 2, MT4", "procedure,_shortened": "as §4", "units": {"IC50": "µM"}, "values": [{"smiles": "Cc1cccc(NN2C(S)=NC(C)C2c2ccccc2)c1", "note": "(stereo not drawn)", "IC50": "> 35.7"}, {"smiles": "Cc1nc(S)n(Nc2cccc(Cl)c2)c1-c1ccccc1", "IC50": 8.11}, {"smiles": "Cc1nc(S)n(Nc2cccc(Cl)c2)c1-c1cccc(Cl)c1", "IC50": 3.91}, {"smiles": "Cc1ccc(NN2C(S)=NC(C)C2c2ccccc2)cc1C", "note": "(stereo not drawn)", "IC50": "> 55.6"}, {"smiles": "CCC1N=C(S)N(Nc2cccc(Cl)c2)C1c1ccccc1", "note": "(stereo not drawn)", "IC50": "> 39"}, {"smiles": "CC(=O)c1ccc(C)cc1NC(C(N)=O)c1c(Cl)cccc1Cl", "note": "(stereo not drawn) [LOVIRIDE]", "IC50": "> 10"}]}, {"test_system": "Simian immunodeficiency virus", "assay": "Concentration required to inhibit the viral (SIV mac251) cytopathic effect by 50% in MT-4 cells.", "format": "functional, organism-based, MT4", "details": "Simian immunodeficiency virus, mac251, MT4", "procedure,_shortened": "as §4", "units": {"IC50": "µM"}, "values": [{"smiles": "Cc1cccc(NN2C(S)=NC(C)C2c2ccccc2)c1", "note": "(stereo not drawn)", "IC50": 6.5}, {"smiles": "Cc1nc(S)n(Nc2cccc(Cl)c2)c1-c1ccccc1", "IC50": 8.2}, {"smiles": "Cc1nc(S)n(Nc2cccc(Cl)c2)c1-c1cccc(Cl)c1", "IC50": 1.22}, {"smiles": "Cc1ccc(NN2C(S)=NC(C)C2c2ccccc2)cc1C", "note": "(stereo not drawn)", "IC50": 10.3}, {"smiles": "CCC1N=C(S)N(Nc2cccc(Cl)c2)C1c1ccccc1", "note": "(stereo not drawn)", "IC50": 3.88}, {"smiles": "CC(=O)c1ccc(C)cc1NC(C(N)=O)c1c(Cl)cccc1Cl", "note": "(stereo not drawn) [LOVIRIDE]", "IC50": "> 10"}]}, {"test_system": "MT4", "assay": "as §2", "format": "functional, cell-based", "details": "Homo sapiens", "procedure,_shortened": "as §3", "units": {"CC50": "µM"}, "values": [{"smiles": "CC(=O)c1ccc(C)cc1NC(C(N)=O)c1c(Cl)cccc1Cl", "note": "(stereo not drawn) [LOVIRIDE]", "CC50": "> 10"}]}, {"molecular_target": "Human immunodeficiency virus type 1 reverse transcriptase (Human immunodeficiency virus 1) (UniProt Q72547)", "assay": "Tested for the concentration required to inhibit recombinant HIV-1 reverse transcriptase using polyrA.oligodT as the template primer", "details": "not given", "procedure,_shortened": "(§5)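 Recombinant HIV-1 RT assay. Template primer and labelled substrate were poly(rA).oligo(dT) with [³H]dTTP, or poly(rC).oligo(dG) with [³H]dGTP. Each radiolabelled dNTP was at 2.5 μM final in the reaction mixture.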", "units": {"Concentration": "µM"}, "values": [{"smiles": "Cc1cccc(NN2C(S)=NC(C)C2c2ccccc2)c1", "note": "(stereo not drawn)", "Concentration": 125}]}, {"molecular_target": "Human immunodeficiency virus type 1 reverse transcriptase (Human immunodeficiency virus 1) (UniProt Q72547)", "assay": "Tested for the concentration required to inhibit recombinant HIV-1 reverse transcriptase using polyrC.oligodG as the template primer", "details": "not given", "procedure,_shortened": "as §5", "units": {"Concentration": "µM"}, "values": [{"smiles": "Cc1cccc(NN2C(S)=NC(C)C2c2ccccc2)c1", "note": "(stereo not drawn)", "Concentration": 105}]}, {"test_system": "C3H/3T3", "assay": "Tested for inhibitory concentration against MSV-Induced transformation of C3H/3T3 embryo murine fibroblast in vitro", "format": "functional, cell-based", "details": "Mus musculus", "procedure,_shortened": "as §1", "units": {"IC50": "µM"}, "values": [{"smiles": "Cc1cccc(NN2C(S)=NC(C)C2c2ccccc2)c1", "note": "(stereo not drawn)", "IC50": "> 67.7"}, {"smiles": "Cc1nc(S)n(Nc2cccc(Cl)c2)c1-c1ccccc1", "IC50": 38}, {"smiles": "Cc1nc(S)n(Nc2cccc(Cl)c2)c1-c1cccc(Cl)c1", "IC50": "> 11.4"}, {"smiles": "Cc1ccc(NN2C(S)=NC(C)C2c2ccccc2)cc1C", "note": "(stereo not drawn)", "IC50": "> 64.6"}, {"smiles": "CCC1N=C(S)N(Nc2cccc(Cl)c2)C1c1ccccc1", "note": "(stereo not drawn)", "IC50": "> 12.1"}]}]}
